Results published in ChEMBL document CHEMBL3526048, “In vitro metabolism of rivoglitazone, a novel peroxisome proliferator-activated receptor γ agonist, in rat, monkey, and human liver microsomes and freshly isolated hepatocytes” (Drug Metab Dispos, 2011).

What was measured:
Cytochrome P450 2C9 = Cytochrome P450 2C9 (Homo sapiens, UniProt P11712); experiment: Activity of human CYP2C9 expressed in microsomes isolated from baculovirus infected insect cell assessed as enzyme-mediated compound formation treated with [14C]-rivoglitazone at 20 uM after 2 hrs by radio-HPLC/LC-MS/MS analysis in presence of NADPH-generating system; assay type: ADME
Cytochrome P450 2C9, sequence (P11712 whole entry): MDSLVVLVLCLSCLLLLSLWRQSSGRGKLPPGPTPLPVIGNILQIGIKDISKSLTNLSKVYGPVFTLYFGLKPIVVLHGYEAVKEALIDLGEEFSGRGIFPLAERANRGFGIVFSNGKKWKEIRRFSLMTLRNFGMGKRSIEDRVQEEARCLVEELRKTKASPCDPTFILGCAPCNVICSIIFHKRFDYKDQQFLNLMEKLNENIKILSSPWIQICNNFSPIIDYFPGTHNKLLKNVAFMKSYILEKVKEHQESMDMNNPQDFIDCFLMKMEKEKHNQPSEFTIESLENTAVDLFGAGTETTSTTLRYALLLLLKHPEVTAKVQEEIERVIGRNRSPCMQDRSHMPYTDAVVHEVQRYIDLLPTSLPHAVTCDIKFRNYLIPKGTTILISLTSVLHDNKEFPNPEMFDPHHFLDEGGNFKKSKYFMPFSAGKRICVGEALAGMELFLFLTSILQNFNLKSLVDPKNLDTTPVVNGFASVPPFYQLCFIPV
Procedure, shortened: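 Baculovirus-insect-cell microsomes expressing the human CYP (1 mg/ml protein) were incubated with [14C]rivoglitazone (20 μM) in 50 mM potassium phosphate (pH 7.4) or 100 mM Tris-HCl (pH 7.5) with an NADPH-generating system (2 mM NADP+, 20 mM glucose 6-phosphate, 2 units/ml G6PDH, 10 mM MgCl2) for 2 h at 37°C. Insect-cell control supersomes served as the control. Reactions were stopped with acetonitrile, and the concentrated supernatants were analysed by radio-HPLC, LC-MS and LC-MS/MS.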

[1] = Retention time of the compound by LC-MS/MS analysis; assay type: physicochemical
Procedure, shortened: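 LC-MS/MS used a YMC-Pack ODS-A column (1.5 × 150 mm, 5 μm) at 30°C, 0.1 ml/min. Mobile phase was water and acetonitrile, each with 0.01% TFA. Gradient: 12→60% B over 30 min, →90% B over 5 min, hold 5 min. Detection was UV 220 nm with positive ESI Q-TOF (capillary 3300 V, cone 45 V), collision energy 20 eV and xenon as collision gas.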

Cytochrome P450 3A5 = Cytochrome P450 3A5 (Homo sapiens, UniProt P20815); experiment: Activity of human CYP3A5 expressed in microsomes isolated from baculovirus infected insect cell assessed as enzyme-mediated compound formation treated with [14C]-rivoglitazone at 20 uM after 2 hrs by radio-HPLC/LC-MS/MS analysis in presence of NADPH-generating system; assay type: ADME
Cytochrome P450 3A5, sequence (P20815 whole entry): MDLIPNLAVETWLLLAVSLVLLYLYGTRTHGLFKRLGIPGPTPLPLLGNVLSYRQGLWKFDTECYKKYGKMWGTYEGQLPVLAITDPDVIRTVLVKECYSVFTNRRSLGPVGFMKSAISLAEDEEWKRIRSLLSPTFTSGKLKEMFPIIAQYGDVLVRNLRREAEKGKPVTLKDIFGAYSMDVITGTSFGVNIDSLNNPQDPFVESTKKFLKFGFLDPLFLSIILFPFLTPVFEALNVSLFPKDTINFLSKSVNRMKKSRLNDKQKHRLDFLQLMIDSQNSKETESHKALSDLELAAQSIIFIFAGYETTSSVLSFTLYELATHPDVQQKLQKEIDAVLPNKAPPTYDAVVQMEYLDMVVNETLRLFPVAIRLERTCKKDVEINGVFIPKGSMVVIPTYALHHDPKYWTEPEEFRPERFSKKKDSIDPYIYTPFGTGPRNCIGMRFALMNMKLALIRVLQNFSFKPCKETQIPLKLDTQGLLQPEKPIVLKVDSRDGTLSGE
Procedure, shortened: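 cDNA-expressed human CYP3A5 in baculovirus-insect-cell microsomes (1 mg/ml protein) was incubated with [¹⁴C]rivoglitazone (20 μM) in 50 mM potassium phosphate (pH 7.4) or 100 mM Tris-HCl (pH 7.5). NADPH-generating system: 2 mM NADP⁺, 20 mM glucose 6-phosphate, 2 units/ml G6PDH, 10 mM MgCl₂. Incubation ran 2 h at 37°C with shaking; insect-cell control supersomes served as control. Acetonitrile stop, supernatant concentrated, then radio-HPLC, LC-MS and LC-MS/MS.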

Liver microsome [2] = experiment: Drug metabolism in human liver microsomes assessed as formation of 3-(4-((6-methoxy-1-methyl-1H-benzo[d]imidazol-2-yl)methoxy)phenyl)-2-(methylsulfonyl)propanamide at 20 uM after 2 hrs by radio-HPLC/LC-MS/MS analysis in presence of NADPH-generating system/SAM; assay type: ADME
[3] = Drug metabolism in cynomolgus monkey liver microsomes assessed as formation of 2-amino-3-((1-carboxy-2-(4-((6-methoxy-1-methyl-1H-benzo[d]imidazol-2-yl)methoxy)phenyl)ethyl)disulfanyl)propanoic acid at 20 uM by radio-HPLC/LC-MS/MS analysis; assay type: ADME, Macaca fascicularis
[4] = Drug metabolism in cynomolgus monkey liver microsomes assessed as formation of 5-(4-((6-hydroxy-1-methyl-1H-benzo[d]imidazol-2-yl)methoxy)benzyl)thiazolidine-2,4-dione at 20 uM after 2 hrs by radio-HPLC/LC-MS/MS analysis in presence of NADPH-generating system and NADPH-generating system/SAM; assay type: ADME, Macaca fascicularis
Cytochrome P450 3A4 = Cytochrome P450 3A4 (Homo sapiens, UniProt P08684); experiment: Activity of human CYP3A4 expressed in microsomes isolated from baculovirus infected insect cell assessed as enzyme-mediated 2-mercapto-3-(4-((6-methoxy-1-methyl-1H-benzo[d]imidazol-2-yl)methoxy)phenyl)propanamide formation at 20 uM after 2 hrs by radio-HPLC/LC-MS/MS analysis in presence of NADPH-generating system and NADPH-generating system/SAM; assay type: ADME
Cytochrome P450 3A4, sequence (P08684 whole entry): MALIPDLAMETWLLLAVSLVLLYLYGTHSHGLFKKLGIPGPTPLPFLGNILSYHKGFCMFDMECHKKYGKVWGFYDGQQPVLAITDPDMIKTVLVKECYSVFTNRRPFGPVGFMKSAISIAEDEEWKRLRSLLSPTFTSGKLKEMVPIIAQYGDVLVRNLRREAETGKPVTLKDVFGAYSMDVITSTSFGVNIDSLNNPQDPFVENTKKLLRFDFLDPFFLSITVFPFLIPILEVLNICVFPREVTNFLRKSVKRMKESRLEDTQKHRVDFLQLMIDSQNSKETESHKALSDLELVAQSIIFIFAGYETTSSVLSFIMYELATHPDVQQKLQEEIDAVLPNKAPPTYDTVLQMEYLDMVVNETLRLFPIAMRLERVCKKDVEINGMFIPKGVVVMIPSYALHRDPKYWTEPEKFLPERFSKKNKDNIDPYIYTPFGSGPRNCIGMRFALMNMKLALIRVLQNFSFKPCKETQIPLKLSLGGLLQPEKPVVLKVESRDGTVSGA

Liver microsome [5] = experiment: Drug metabolism in Sprague-Dawley rat liver microsomes assessed as formation of 3-(4-((6-methoxy-1-methyl-1H-benzo[d]imidazol-2-yl)methoxy)phenyl)-2-(methylthio)propanamide at 20 uM after 2 hrs by radio-HPLC/LC-MS/MS analysis in presence of NADPH-generating system/SAM; assay type: ADME
[6] = Drug metabolism in monkey hepatocytes assessed as formation of 5-(4-((6-hydroxy-1-methyl-1H-benzo[d]imidazol-2-yl)methoxy)benzyl)thiazolidine-2,4-dione at 30 uM after 3 hrs by radio-HPLC/LC-MS/MS analysis in presence of NADPH-generating system and NADPH-generating system/SAM; details: cynomolgus monkey
Liver microsome [7] = experiment: Drug metabolism in human liver microsomes assessed as formation of 5-hydroxy-5-(4-((6-methoxy-1-methyl-1H-benzo[d]imidazol-2-yl)methoxy)benzyl)thiazolidine-2,4-dione at 20 uM after 2 hrs by radio-HPLC/LC-MS/MS analysis in presence of NADPH-generating system and NADPH-generating system/SAM; assay type: ADME
[8] = biological target: T1, UDP-glucuronosyltransferase 1A8 (Homo sapiens, UniProt Q9HAW9); experiment: Activity of human UGT1A8 expressed in microsomes isolated from baculovirus infected insect cell assessed as enzyme-mediated 2-mercapto-3-(4-((6-methoxy-1-methyl-1H-benzo[d]imidazol-2-yl)methoxy)phenyl)propanoic acid formation at 20 uM after 4 hrs by radio-HPLC/LC-MS/MS analysis in presence of UDPGA; assay type: ADME
T1 sequence (Q9HAW9 whole entry): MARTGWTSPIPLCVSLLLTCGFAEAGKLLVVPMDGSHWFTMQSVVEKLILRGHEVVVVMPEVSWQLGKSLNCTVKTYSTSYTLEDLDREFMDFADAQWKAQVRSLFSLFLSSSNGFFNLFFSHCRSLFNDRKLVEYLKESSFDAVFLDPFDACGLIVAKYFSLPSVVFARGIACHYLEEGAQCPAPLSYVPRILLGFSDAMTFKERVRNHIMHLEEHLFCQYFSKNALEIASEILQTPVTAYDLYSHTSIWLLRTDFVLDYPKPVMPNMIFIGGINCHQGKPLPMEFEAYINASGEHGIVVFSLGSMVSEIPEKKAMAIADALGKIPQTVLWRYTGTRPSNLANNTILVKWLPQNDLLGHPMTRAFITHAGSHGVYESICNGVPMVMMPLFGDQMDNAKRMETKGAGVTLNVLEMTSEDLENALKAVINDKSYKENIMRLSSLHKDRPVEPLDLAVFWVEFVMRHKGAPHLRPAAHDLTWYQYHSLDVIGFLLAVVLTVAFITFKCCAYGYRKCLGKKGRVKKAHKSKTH

Compound	Drug metabolism (Cytochrome P450 2C9)	Retention_time [1] [min]	Drug metabolism (Cytochrome P450 3A5)	Drug metabolism (Liver microsome [2])	Drug metabolism [3]	Drug metabolism [4]	Drug metabolism (Cytochrome P450 3A4)	Drug metabolism (Liver microsome [5])	Drug metabolism [6]	Drug metabolism (Liver microsome [7])	Drug metabolism [8]
COc1ccc2nc(COc3ccc(CC(S)C(=O)O)cc3)n(C)c2c1 (stereo unspecified)	metabolite_detected	23.9	metabolite_detected	–	–	–	–	–	–	–	–
COc1ccc2nc(COc3ccc(C[14CH]4SC(=O)NC4=O)cc3)n(C)c2c1.Cl (racemic)	–	–	–	metabolite_detected	metabolite_not_detected	metabolite_detected	metabolite_detected	metabolite_detected	metabolite_detected	metabolite_detected	metabolite_not_detected
